Source: ChEMBL document CHEMBL3244156, “Analgesic and tranquilizing activity of 5,8-disubstituted 1-tetralone Mannich bases” (1977)
Activity calls are given as the source filed them. The calls are words filed in the database; no cut-off is given here.

What was measured:
Mus musculus [1] = test: Neuroleptic activity in ip dosed mouse assessed as inhibition of amphetamine-induced mortality; type: functional
Procedure, shortened: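 Aggregated mice in groups of ten given amphetamine. Value is an ED50 estimate for blocking lethality, bracketed between a dose where <5/10 died and a dose where >5/10 died.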

Rattus norvegicus [2] = test: Neuroleptic activity in ip dosed rat assessed as drug required for blocking discriminated jump-out avoidance behavior in after 1 hr; type: functional
Procedure, shortened: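 Rats trained in discriminated jump-out avoidance and tested 1 h after dosing. Value is an estimated ED50 for blocking avoidance.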

Rattus norvegicus [3] = test: Analgesic activity in rat assessed as median foot shock required to elicit flinch-jump at 32 mg/kg, ip after 2 hrs; type: functional; settings: route intraperitoneal
Procedure, shortened: (§1)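 Series given just before and 0.5 and 2 h after ip dosing. Flinch, squeak and jump were scored. Value is the median shock (mA) that elicits a jump. At least five rats per dose.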

Mus musculus [4] = test: Analgesic activity in mouse at 100 mg/kg, ip after 2 hrs by hot plate assay; type: functional; settings: route intraperitoneal
Procedure, shortened: (§2)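 Mice dropped into a glass cylinder on an aluminum plate held at 57 °C. Timed from foot contact to first hind-foot flick, with a 10-s limit. Observed 0.5 and 2 h after treatment. Value is % of mice failing to react within the limit. At least ten mice per dose.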

Mus musculus [5] = test: Analgesic activity in mouse assessed as tail-flick latency period at 100 mg/kg, ip after 2 hrs by tail flick test; type: functional; settings: route intraperitoneal
Mus musculus [6] = test: Analgesic activity in mouse at 32 mg/kg, ip after 2 hrs by hot plate assay; type: functional; settings: route intraperitoneal; procedure, shortened: as §2
Rattus norvegicus [7] = test: Analgesic activity in rat assessed as median foot shock required to elicit flinch-jump at 10 mg/kg, ip after 2 hrs; type: functional; settings: route intraperitoneal; procedure, shortened: as §1
Mus musculus [8] = test: Analgesic activity in mouse assessed as tail-flick latency period at 32 mg/kg, ip after 2 hrs by tail flick test; type: functional; settings: route intraperitoneal
Canis familiaris [9] = test: Analgesic activity in dog assessed as rippling of skin at 10 mg/kg, po after 2 hrs by radiant heat assay; type: functional, Canis lupus familiaris
Procedure, shortened: (§3)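 Dogs held in a harness with a shaved mid-back patch placed under a concealed radiant heat source. Endpoint is the latency from heat onset to skin "rippling". Baseline latency measured in each dog, then retested at 0.5 and 2 h after dosing. Result expressed as % of control.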

Rattus norvegicus [10] = test: Analgesic activity in rat assessed as median foot shock required to elicit flinch-jump at 17.8 mg/kg, po after 2 hrs; type: functional
Canis familiaris [11] = test: Analgesic activity in dog assessed as rippling of skin at 5 mg/kg, po after 2 hrs by radiant heat assay; type: functional, Canis lupus familiaris; procedure, shortened: as §3
Rattus norvegicus [12] = test: Analgesic activity in ip dosed rat assessed as median foot shock required to elicit flinch-jump in presence of naloxone; type: functional, organism-based
Rattus norvegicus [13] = species: Rattus norvegicus; test: Induction of cross-tolerance development in rat assessed as median foot shock required to elicit flinch-jump in presence of morphine; type: functional, organism-based
Rattus norvegicus [14] = species: Rattus norvegicus; test: Induction of tolerance development in rat assessed as median foot shock required to elicit flinch-jump; type: functional, organism-based
Canis familiaris [15] = test: Analgesic activity in dog assessed as rippling of skin at 5 mg/kg, ip after 2 hrs by radiant heat assay; type: functional, Canis lupus familiaris; settings: route intraperitoneal; procedure, shortened: as §3

Row | SMILES | Activity (Rattus norvegicus [3]) [mA] | Activity (Mus musculus [4]) [%] | Activity (Mus musculus [5]) [%] | other results
1 | CCc1c(C)[nH]c2c1C(=O)C(CN1CCOCC1)CC2 (configuration not stated) [MOLINDONE] |  |  |  | ED50 (Mus musculus [1]): 3.2 mg/kg; ED50 (Rattus norvegicus [2]): 3.2 mg/kg
2 | COc1ccc(Cl)c2c1CCC(C(c1ccccc1)N1CCCCC1)C2=O.Cl (configuration not stated) | 0.6 | 30 | 0 | 
3 | COc1ccc(C)c2c1CCC(CN1CCCCC1)C2=O.Cl (configuration not stated) | >2.2 |  |  | Activity (Mus musculus [6]): 40%; Activity (Rattus norvegicus [7]): 2.2 mA; Activity (Mus musculus [8]): 30%
4 | CCOc1ccc(Cl)c2c1CCC(CN1CCCCC1)C2=O.Cl (configuration not stated) | 0.6 | 33 | 33 | 
5 | COc1ccc(Cl)c2c1CCC(C(C)N1CCOCC1)C2=O.Cl (configuration not stated) | 0.6 | 0 | 0 | 
6 | CCOC1(c2ccccc2)CCN(CC2CCc3c(OC)ccc(Cl)c3C2=O)CC1.Cl (configuration not stated) | 1.2 | 0 | 0 | 
7 | CCNCC1CCc2c(OC)ccc(Cl)c2C1=O.Cl (configuration not stated) | >2.2 |  |  | Activity (Mus musculus [6]): 40%; Activity (Rattus norvegicus [7]): 2.2 mA; Activity (Mus musculus [8]): 0%
8 | COc1ccc(Cl)c2c1C(C)CC(CN1CCCCC1)C2=O.Cl (configuration not stated) | 1.2 |  |  | 
9 | CCOc1ccc(Cl)c2c1CCC(CN1CCOCC1)C2=O.Cl (configuration not stated) | 2.2 | 10 | 20 | 
10 | CCOC(=O)N1CCN(CC2CCc3c(OC)ccc(Cl)c3C2=O)CC1.O=C(O)/C=C\C(=O)O (configuration not stated) | 0.6 | 0 | 0 | 
11 | CN(C)CCCN1c2ccccc2Sc2ccc(Cl)cc21 [CHLORPROMAZINE] |  |  |  | ED50 (Mus musculus [1]): 1 mg/kg; ED50 (Rattus norvegicus [2]): 3.2 mg/kg
12 | CNCC1CCc2c(OC)ccc(Cl)c2C1=O.Cl (configuration not stated) | >2.2 | 10 | 0 | Activity (Rattus norvegicus [7]): 1.2 mA
13 | COc1ccc(C)c2c1CCC(CN1CCOCC1)C2=O.Cl (configuration not stated) | 0.6 | 10 | 0 | 
14 | COc1ccc(F)c2c1CCC(CN1CCCC1)C2=O.Cl (configuration not stated) | 1.2 | 50 | 0 | 
15 | Cl.O=C1c2ccccc2CCC1CN1CCOCC1 (configuration not stated) | 0.6 | 10 | 20 | ED50 (Mus musculus [1]): 32 mg/kg; Activity (Canis familiaris [9]): 90%; ED50 (Rattus norvegicus [2]): > 10 mg/kg
16 | CCC(=O)O[C@](Cc1ccccc1)(c1ccccc1)[C@H](C)CN(C)C [PROPOXYPHENE] |  | 30 | 70 | Activity (Rattus norvegicus [10]): 1.2%; Activity (Canis familiaris [11]): 100%
17 | COc1ccc(C)c2c1CCC(CN(C)C)C2=O.Cl (configuration not stated) | 0.6 |  |  | 
18 | Cl.O=C1c2ccccc2CCC1CN1CCCC1 (configuration not stated) | 1.2 | 0 | 10 | ED50 (Mus musculus [1]): 32 mg/kg; Activity (Canis familiaris [9]): 100%; ED50 (Rattus norvegicus [2]): > 10 mg/kg
19 | COc1ccc(Cl)c2c1CCC(CNC1CCCCC1)C2=O.Cl (configuration not stated) | >2.2 |  | 0 | Activity (Rattus norvegicus [7]): 1.2 mA
20 | COc1ccc(Cl)c2c1CCC(C(C)N1CCCCC1)C2=O.Cl (configuration not stated) | 0.6 | 20 | 0 | 
21 | COc1ccc(OC)c2c1CCC(CN(C)C)C2=O.Cl (configuration not stated) | 0.6 | 10 | 0 | 
22 | Cl.O=C1c2ccccc2CCC1CN1CCCCC1 (configuration not stated) | 0.8 | 0 | 0 | ED50 (Mus musculus [1]): > 100 mg/kg; ED50 (Rattus norvegicus [2]): > 32 mg/kg
23 | COc1ccc(Cl)c2c1CC(CN1CCCC1)C2=O.Cl (configuration not stated) | 0.6 | 0 | 0 | 
24 | COc1cccc2c1CCC(CN1CCOCC1)C2=O.Cl (configuration not stated) | 0.6 |  |  | 
25 | C=CCNCC1CCc2c(OC)ccc(Cl)c2C1=O.Cl (configuration not stated) | >2.2 |  |  | Activity (Mus musculus [6]): 0%; Activity (Rattus norvegicus [7]): 2.2 mA; Activity (Mus musculus [8]): 0%
26 | COc1ccc(Cl)c2c1CCC(CN1CCC(O)(c3ccccc3)CC1)C2=O.Cl (configuration not stated) | >2.2 | 60 | 0 | Activity (Rattus norvegicus [7]): 1.2 mA
27 | COc1cccc2c1CCC(CN(C)C)C2=O.Cl (configuration not stated) | 1.2 | 0 | 0 | 
28 | COc1ccc(Cl)c2c1CCC(C)(CN1CCOCC1)C2=O.Cl (configuration not stated) | 0.6 |  |  | 

Row | SMILES | Activity (Rattus norvegicus [3]) [mA] | Activity (Mus musculus [4]) [%] | Activity (Mus musculus [5]) [%] | other results
29 | COc1ccc(C)c2c1CCC(CN1CCCC1)C2=O.Cl (configuration not stated) | 2.2 | 12.5 | 50 | 
30 | COc1ccc(Cl)c2c1C(C)CC(CN1CCOCC1)C2=O.Cl (configuration not stated) | 0.8 | 30 | 40 | 
31 | COc1ccc(F)c2c1CCC(CN1CCCCC1)C2=O.Cl (configuration not stated) | 1.6 |  |  | Activity (Mus musculus [6]): 60%; Activity (Mus musculus [8]): 10%
32 | COc1ccc(OC)c2c1CCC(CN1CCCCC1)C2=O.Cl (configuration not stated) | 2.2 | 0 | 22 | 
33 | CN(C)CC1CCc2ccccc2C1=O.Cl (configuration not stated) | 1.2 | 10 | 0 | ED50 (Mus musculus [1]): 32 mg/kg; Activity (Canis familiaris [9]): 70%; ED50 (Rattus norvegicus [2]): > 10 mg/kg
34 | COc1ccc(Cl)c2c1CCC(CN1CCOCC1)C2=O.O=C(O)/C=C\C(=O)O (configuration not stated) | 2.2 | 0 | 20 | ED50 (Mus musculus [1]): 32 mg/kg; Activity (Canis familiaris [9]): 140%; ED50 (Rattus norvegicus [2]): 0.32 mg/kg
35 | COc1ccc(Cl)c2c1CCC(CN1CCC(c3ccccc3)CC1)C2=O.Cl (configuration not stated) | >2.2 | 20 | 10 | Activity (Rattus norvegicus [7]): 2.2 mA
36 | COc1ccc(Cl)c2c1CCC(C(c1ccccc1)N1CCOCC1)C2=O.Cl (configuration not stated) | 0.6 | 0 | 0 | 
37 | CCOc1ccc(Cl)c2c1CCC(CN1CCCC1)C2=O.Cl (configuration not stated) | 0.6 | 30 | 60 | 
38 | COc1ccc(Cl)c2c1CCC(CN1CCCC1)C2=O.Cl (configuration not stated) | >2.2 | 30 | 0 | ED50 (Mus musculus [1]): 10 mg/kg; Activity (Canis familiaris [9]): 160%; Activity (Rattus norvegicus [7]): 1.2 mA; Activity (Rattus norvegicus [12]): Active; ED50 (Rattus norvegicus [2]): > 178 mg/kg; Activity (Rattus norvegicus [13]): inactive; Activity (Rattus norvegicus [14]): inactive
39 | COc1ccc(Cl)c2c1CC(CN1CCCCC1)C2=O.Cl (configuration not stated) | 0.6 | 0 | 0 | 
40 | COc1ccc(Cl)c2c1CCC(CN1CCCCCC1)C2=O.Cl (configuration not stated) | 1.2 | 0 | 0 | 
41 | COc1cccc2c1CCC(CN1CCCCC1)C2=O.Cl (configuration not stated) | 0.8 |  |  | 
42 | COc1ccc(F)c2c1CCC(CN1CCOCC1)C2=O.Cl (configuration not stated) | 1.2 | 30 | 10 | 
43 | COc1ccc(Cl)c2c1CCC(C)(CN1CCCCC1)C2=O.Cl (configuration not stated) | 0.6 |  |  | 
44 | CCOC(=O)C1(c2ccccc2)CCN(C)CC1 [MEPERIDINE] | 1.2 | 50 | 70 | Activity (Canis familiaris [15]): 150%; ED50 (Rattus norvegicus [2]): 10 mg/kg
45 | CCN(CC)CC1CCc2c(OC)ccc(Cl)c2C1=O.O=C(O)/C=C\C(=O)O (configuration not stated) | 0.6 | 20 | 0 | 
46 | COc1ccc(Cl)c2c1CCC(CN1CCCCC1)C2=O.Cl (configuration not stated) | >2.2 | 0 | 0 | ED50 (Mus musculus [1]): 10 mg/kg; Activity (Canis familiaris [9]): 110%; Activity (Rattus norvegicus [7]): 2.2 mA; ED50 (Rattus norvegicus [2]): 32 mg/kg
47 | COc1ccc(F)c2c1CCC(CN(C)C)C2=O.Cl (configuration not stated) | 0.6 | 50 | 0 | 
48 | COc1ccc(Cl)c2c1CCC(CN(C)C)C2=O.Cl (configuration not stated) | 2.2 | 0 | 10 | ED50 (Mus musculus [1]): 32 mg/kg; Activity (Canis familiaris [9]): 130%; ED50 (Rattus norvegicus [2]): > 178 mg/kg
49 | COc1ccc(Cl)c2c1CC(CN(C)C)C2=O.Cl (configuration not stated) | 0.6 | 20 | 30 | 
50 | CN1CCN(CC/C=C2/c3ccccc3Sc3ccc(S(=O)(=O)N(C)C)cc32)CC1 [THIOTHIXENE] |  |  |  | ED50 (Mus musculus [1]): 0.32 mg/kg; ED50 (Rattus norvegicus [2]): 3.2 mg/kg
51 | CCOc1ccc(Cl)c2c1CCC(CN(C)C)C2=O.Cl (configuration not stated) | 0.6 | 0 | 0 | 
52 | COc1ccc(OC)c2c1CCC(CN1CCOCC1)C2=O.Cl (configuration not stated) | 0.6 | 10 | 0 | 
53 | COc1ccc(OC)c2c1CCC(CN1CCCC1)C2=O.Cl (configuration not stated) | 1.2 | 0 | 0 | 
54 | COc1cccc2c1CCC(CN1CCCC1)C2=O.Cl (configuration not stated) | 0.8 | 0 | 0 | 
55 | COc1ccc(Cl)c2c1CC(CN1CCOCC1)C2=O.Cl (configuration not stated) | 0.6 | 0 | 0 | 
